# Assay outcomes from PubChem.
# An excerpt weighted towards active compounds, which were near 2.1% of everything screened.
# PP1 inh: counter-screen for PP5 inhibitors: inhibitors of human PP1-alpha | P62136 | purified PP1alpha, OMFP fluorescence | inhibition, % at 6.7 µM | actives 0.9% (n = 320,000) | AID 2235;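 active = inhibition above the mean inhibition of all tested compounds plus 3 SD, computed separately for each screening campaign, cut at about 15% in these data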
# PP5 primary: PP5 (human) phosphatase inhibition; purified PP5c, OMFP substrate fluorescence; P53041; AID 1987; inhibition, % at 6.7 µM; actives 0.18% (n = 320,000);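 active = inhibition above the campaign's mean inhibition across all tested compounds plus 3 SD, cut at about 9.5% in these data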;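 note: 0% = DMSO only and 100% = 100 µM cantharidin control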
# GSTO1 counter: blocks human GSTO1 in RBBP9 counter-screen; inhibition, % at 5.96 µM; actives 1.1% (n = 300,000); recombinant GSTO1, activity-based probe fluorescence polarization; P78417;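 active = inhibition above the campaign mean inhibition plus 3 SD, cut at about 35% in these data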;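 note: 0% = GSTO1-1 with DMSO and 100% = wells lacking GSTO1-1 enzyme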
# Target sequence (P78417 whole entry, looked up): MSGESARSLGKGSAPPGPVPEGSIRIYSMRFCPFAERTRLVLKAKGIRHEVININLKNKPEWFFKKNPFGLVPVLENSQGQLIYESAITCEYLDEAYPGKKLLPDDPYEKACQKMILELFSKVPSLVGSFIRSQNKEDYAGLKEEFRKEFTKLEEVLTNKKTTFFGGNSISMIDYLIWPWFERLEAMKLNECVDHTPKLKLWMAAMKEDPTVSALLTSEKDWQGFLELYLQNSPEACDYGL
# Apaf-1 inh: inhibitors of human Apaf-1 apoptosome | actives 0.71% (n = 330,000) | inhibition, % at 20 µM | reconstituted apoptosome caspase-3 activity, DEVD-Rh110 fluorescence | O14727 | AID 489030; active = inhibition of at least 40% at 20 µM;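 note: plate controls were DMSO wells for no effect and DEVD-CHO caspase inhibitor wells for full effect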
#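 Material: reconstituted apoptosome with Apaf-1, cytochrome c, caspase-9, procaspase-3, dATP. Technique: Rh110 fluorescence intensity. Buffer or medium: pH 7.5 Hepes buffer with CHAPS, BSA, DTT. Times: 30 min plus 50 min, RT.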
# TDP2 inh: TDP2 (human) inhibition, absorbance primary screen; O95551; inhibition, % at 12.8 µM; recombinant TDP2, T5PNP hydrolysis, p-nitrophenol absorbance 415 nm; actives 0.34% (n = 370,000);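 active = inhibition above the mean of all tested compounds plus 3 SD, set per campaign, cut at about 25% in these data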;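 note: 0% = DMSO with enzyme and 100% = buffer with substrate but no TDP2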
# Target sequence (O95551 whole entry, looked up): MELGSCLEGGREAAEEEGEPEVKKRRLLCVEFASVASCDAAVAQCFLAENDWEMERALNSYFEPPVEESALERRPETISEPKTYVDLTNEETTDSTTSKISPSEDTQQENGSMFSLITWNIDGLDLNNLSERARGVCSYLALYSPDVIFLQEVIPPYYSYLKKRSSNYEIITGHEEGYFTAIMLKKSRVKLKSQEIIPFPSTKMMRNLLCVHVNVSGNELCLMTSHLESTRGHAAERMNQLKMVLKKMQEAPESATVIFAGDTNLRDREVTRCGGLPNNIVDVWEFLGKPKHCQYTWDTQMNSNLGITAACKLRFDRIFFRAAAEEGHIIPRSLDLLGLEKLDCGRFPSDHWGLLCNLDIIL
#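 Material: recombinant human TDP2; quantity: TDP2 enzyme at 120 nM final; medium: Tris-HCl pH 7.5 with MgCl2; compound: single concentration, 12.8 µM nominal, with 1% DMSO; incubation: 2 h enzyme incubation at 37 °C; signal: epi absorbance; measure: percent inhibition; benchmarks: high control without enzyme, low control DMSO plus TDP2; repeats: singlicate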
# TDP2 inh conf: human TDP2 inhibition, confirmation; shares compounds with TDP2 inh; recombinant human TDP2, absorbance read-out; actives 22% (n = 1,100); inhibition, % at 12.8 µM; in the data active = inhibition above about 25%;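 note: 0% = vehicle with enzyme and 100% = no enzyme buffer only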
# An asterisk follows results filed as active; / = not tested or not shown.
SMILES,PP1 inh,PP5 primary,GSTO1 counter,Apaf-1 inh,TDP2 inh,TDP2 inh conf
CC(=O)OCCNc1cc(SCc2ccco2)c2nonc2c1[N+](=O)[O-],2.4,0.3,23.9,/,/,/
CC(=O)c1c(C)oc2c1cc(NS(=O)(=O)c1ccc(C(=O)O)cc1)c1ccccc12,0.6,-0.4,-2.7,10.5,28.6*,3.4
N#Cc1c(-c2ccccc2)cc(-c2ccc(O)cc2)nc1N,2.2,5.9,-12.3,11.1,28.8*,-5.1
COc1cc(CNCc2ccc(Br)cc2)cc(OC)c1,-4.1,1.6,1.8,8.9,24.9*,8.9
c1cc2c3c(cccc3c1)C(N1CCCCCC1)=N2,-2.2,0.9,-6.8,10.8,-5.9,/
COc1cc(C2C(C#N)=C(N)Oc3n[nH]c(-c4cccnc4)c32)ccc1OCC(N)=O (centres undefined),-4.4,0.6,13.7,0.5,52.1*,-2.9
Nn1c(-c2ccc(F)cc2)nc2ccccc2c1=O,-1.7,0.3,1.3,2.4,-1.6,/
CN(C)CCOC(=O)c1ccc2[nH]c3c(c2c1)CSCC3,-0.8,0.4,6.8,14.6,24.8*,-2.8
CC1CCN(C2CCN(C(=O)c3ccccc3F)CC2)CC1,-0.1,1.0,6.9,-15.6,28.2*,7.5
COc1cc(/C=N/Nc2nncn2N)ccc1OCc1c(C)no[n+]1[O-],-2.2,-0.3,16.3,-4.2,67.7*,6.0
COc1ccc(Cn2cc(COC(=O)N3CCOCC3)nn2)cc1,/,/,/,/,-2.5,/
Cc1c(Br)c(O)c(Br)c2sc(=O)oc12,9.1,-0.4,73.7*,19.5,42.0*,16.4
Oc1ccc(/C=N/Nc2cc(N3CCOCC3)nc(N3CCOCC3)n2)cc1,-2.4,6.2,31.4,10.9,-7.6,/
Cc1ccc(-n2c3nc(=O)[nH]c(=O)c-3cc3cc([N+](=O)[O-])ccc32)cc1,7.8,1.5,15.5,34.4,45.9*,41.1*
OCCCCCNc1ncnc2ccccc12,-0.4,3.3,-0.4,5.2,8.5,/
COc1cccc(-c2nc(-c3ccccc3)[nH]c(=O)c2C#N)c1,3.2,-3.5,-7.2,10.5,-1.6,/
CCOC(=O)c1c(C)n(-c2ccc(C)cc2)c2ccc(OCC(O)CNCCCO)cc12 (centres undefined),-0.9,0.3,-3.4,14.0,2.5,/
COCCNC(=S)N(C)[C@H]1C[C@H]2c3[nH]c4c(-c5ccc6c(c5)OCO6)cccc4c3CCN2C(=O)[C@H]1[C@H](C)O,/,/,/,/,-3.2,/
CSc1nc2ccsc2c(=O)n1-c1ccccn1,-2.5,0.8,-5.7,-4.8,60.0*,8.7
O=C(CNS(=O)(=O)c1ccc(F)cc1)N1CCN(c2ccccn2)CC1,/,/,/,/,4.4,/
Nn1cnnc1N/N=C\c1ccc(-c2ccccc2[N+](=O)[O-])o1,/,/,/,/,65.8*,39.0*
COC(=O)C1=CN(Cc2ccccc2)C=C(C(=O)OC)C1c1ccc(OC)c(OC)c1,-0.8,2.8,-4.3,22.1,25.9*,4.8
O=c1nccc(Nc2ccccc2)[nH]1,-2.7,2.5,-3.4,-1.6,13.5,/
O=C(NCCCN1CCOCC1)c1ccc2c(c1)N(Cc1ccc(Cl)cc1)C(=O)c1ccccc1S2=O (centres undefined),-2.9,-1.2,4.5,14.2,52.7*,0.1
COc1cc(/C=C(\C#N)C(N)=O)ccc1OCc1c(C)no[n+]1[O-],-1.4,2.6,19.2,-4.2,-10.0,/
SMILES,PP1 inh,PP5 primary,GSTO1 counter,Apaf-1 inh,TDP2 inh,TDP2 inh conf
CCNC(=S)NNC(=O)c1cnccn1,/,/,/,/,-3.7,/
CCOC(=O)C1=CCC(c2ccccc2)N(S(=O)(=O)c2ccc(C)cc2)[C@H]1CC (some centres undefined),/,/,/,/,-0.8,/
Cc1ccc(-n2nc(C)c3c2OC(N)=C(C#N)C3c2ccc(F)cc2)cc1 (centres undefined),0.0,0.6,42.3*,2.5,48.5*,0.3
Cc1ccc2c(c1C)-c1c(ccc(C)c1C)C(=O)C2=O,/,/,/,/,79.3*,67.3*
Cc1occc1-c1nnc(SCC(=O)NCc2ccc(Cl)cc2)n1-c1ccccc1,/,/,/,/,-5.6,/
COc1cc2c3cc1Oc1cc(ccc1O)C[C@@H]1c4c(cc(OC)c(O)c4Oc4ccc(cc4)C[C@@H]3N(C)CC2)CC[N+]1(C)C,/,/,/,/,-12.9,/
Oc1ccc(NCc2ccc(OCc3ccccc3)cc2)cc1,/,/,/,/,34.2*,39.2*
O=C1C(Cl)=C(NCc2ccco2)C(=O)c2ccccc21,/,/,/,/,34.6*,24.0
Cc1[nH]n(-c2ccccc2)c(=O)c1/C=N/N(c1ccccc1)c1ccccc1,3.1,2.0,-15.0,12.3,39.5*,-2.8
Cc1nc2ccc(S(=O)(=O)NCC(=O)N(C)Cc3ccc(F)cc3)cc2s1,/,/,/,/,2.3,/
O=[N+]([O-])c1ccc(Nc2ccccc2)c2nonc12,-0.1,6.6,29.1,12.4,25.7*,7.5
COC(=O)[C@]12C[C@H](CC(=O)NCc3ccccc3)C(=O)N(CCC3=CCCCC3)C1=C[C@H](COCc1ccccc1)O[C@@H]2C,/,/,/,/,4.2,/
O=C(Cc1ccccc1[N+](=O)[O-])NCC1(c2cccc3c2OCO3)OCCO1,/,/,/,/,27.1*,4.8
Cc1c(C(=O)c2ccc(F)cc2F)c2ccccn2c1CCc1ccccn1,/,/,/,/,0.3,/
C=CCn1c(SCc2c(F)c(F)c(F)c(F)c2F)nc(O)cc1=O,2.7,-1.6,-0.5,-16.9,42.7*,7.8
OCCNc1ncnc2c1sc1nc(N3CCOCC3)c3c(c12)CCC3,8.2,0.6,-6.5,4.1,27.2*,-4.2
Nn1cnnc1N/N=C/c1ccc(Cl)cc1Cl,/,/,/,2.5,72.9*,-7.4
COc1cccc(/C=N/NC(=O)CSc2nnc(C)n2-c2ccccc2)c1O,1.2,1.6,-1.9,2.8,-3.8,/
Cc1ccc(/C=C2/C(=O)c3ccc(C(=O)O)cc3C2=O)o1,/,/,/,/,25.7*,24.6*
COc1cccc(NC2=C(NCCO)C(=O)c3ccccc3C2=O)c1,3.8,2.6,12.0,16.0,54.7*,11.7
O=C1NC(=O)C2(CCOc3ccc(F)cc32)N1 (centres undefined),/,/,/,/,9.8,/
CC1=C(C(=O)Nc2ccccc2)C(c2ccco2)C(C#N)=C(SCC(=O)OC(C)C)N1 (centres undefined),-1.4,2.9,-9.8,28.1,/,/
CC1CC(=O)C2=C(C1)OC(N)=C(C#N)C2c1coc2ccccc2c1=O (centres undefined),1.8,2.8,8.6,-1.1,26.3*,9.4
Cc1cc(/C=C2\SC(=S)NC2=O)c(C)n1C,1.7,1.3,45.7*,-13.6,25.3*,-4.1
O=C(N[C@@H](Cc1ccccc1)c1nc2ccccc2[nH]1)c1ccc([N+](=O)[O-])cc1,/,/,/,/,24.9*,4.6
Cc1ccc([N+](=O)[O-])cc1S(=O)(=O)NCC1COc2ccccc2O1 (centres undefined),1.4,1.5,6.1,9.7,45.2*,-3.2
O=C(CN1CCOCC1)N/N=C/c1ccco1,0.4,3.3,-3.0,-0.5,9.8,/
Nc1ccc(C#Cc2ccc3c(=O)c4ccccc4oc3c2)cc1,0.4,2.9,-11.2,2.7,26.9*,-3.4
Cc1nn(-c2ccccc2)c2c1C(c1ccc([N+](=O)[O-])cc1)C(C#N)=C(N)O2 (centres undefined),2.0,-0.2,12.3,8.8,61.8*,0.0
